We go through 21 molecules from ChEMBL document CHEMBL1150563, “Six new diarylheptanoids from the seeds of Alpinia blepharocalyx” (2001).

Structures are written as SMILES. Some results are limits rather than exact numbers.

A short description of test [1]: Antiproliferative activity against mouse Colon 26-L5 cells by MTT assay. The format is functional. As to conditions: read-out: ED50 (the source's name). A digest of the protocol:
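Murine colon 26-L5 carcinoma cells grown in RPMI-1640 with 10% fetal calf serum, 0.1% NaHCO3 and 2 mM glutamine. Cell viability in presence and absence of agent measured by MTT; 5-fluorouracil served as positive control. ED50 derived from the mean of six determinations.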
For orientation: Formazan colour is commonly taken as a measure of viable cells.

A further test concerns HT-1080. As to the kind of experiment: Antiproliferative activity against human HT1080 cells by MTT assay. The test is classed as functional. As to conditions: read-out: ED50 (the source's name). A digest of the protocol:
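Human HT-1080 fibrosarcoma cells grown in Eagle's MEM with 10% fetal calf serum, 0.1% NaHCO3 and 2 mM glutamine. Viability with and without test agent read by MTT assay; 5-fluorouracil as positive control. ED50 calculated from the mean of six determinations.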

Turning to `COc1cc(O)cc2c1C(=O)C[C@@H](c1ccc(O)cc1)O2`, the EC50 (in test [1]; in the test on HT-1080) was above 100 µM each time.

`O=C(/C=C/c1ccc(O)cc1)c1ccc(O)cc1` [4,4'-DIHYDROXYCHALCONE]: the EC50 (in test [1]; in the test with HT-1080) was above 100 µM each time.

For `COc1cc(O)cc(O)c1C(=O)/C=C/c1ccc(O)cc1` [HELICHRYSETIN], the EC50 in test [1] came out at 64.7 µM; in the test with HT-1080, 40.1 µM.

Take `COC(=O)/C=C/c1ccc(O)cc1` [METHYL P-HYDROXYCINNAMATE]: the values for the EC50 (in test [1]; in the test with HT-1080) were 84.2 µM and above 100 µM, respectively.

Turning to `CCO[C@@H](/C=C/c1ccccc1)C[C@@H](O)CCc1ccc(O)cc1`, the EC50 (in test [1]; in the test on HT-1080) was above 100 µM each time.

`CCO[C@H](/C=C/c1ccccc1)C[C@@H](O)CCc1ccc(O)cc1`: the EC50 was 94.6 µM in test [1] and above 100 µM in the test on HT-1080.

`CC[C@H](CC[C@@H](C)[C@H]1CC[C@H]2[C@@H]3CC=C4C[C@@H](O[C@@H]5O[C@H](CO)[C@@H](O)[C@H](O)[C@H]5O)CC[C@]4(C)[C@H]3CC[C@]12C)C(C)C` [SITOGLUSIDE]: the EC50 (in test [1]; with HT-1080) was above 100 µM in each case.

Take `O=C(O)/C=C/c1ccc(O)cc1` [COUMARIC ACID]: the EC50 (in test [1]; with HT-1080) was above 100 µM each time.

In the case of `COc1cc(/C=C/c2ccccc2)oc(=O)c1` [DESMETHOXYYANGONIN], the EC50 (in test [1]; with HT-1080) was above 100 µM in each case.

For `COc1cc(/C=C/c2ccc(O)cc2)oc(=O)c1`, the EC50 amounted to 20.7 µM in test [1] and 20.1 µM in the test on HT-1080.

As for `CO[C@@H](CCc1ccc(O)cc1)CC(=O)/C=C/c1ccc(O)cc1`, the EC50 in test [1] came out at 5.2 µM; with HT-1080 it was 10.1 µM.

On to `Oc1ccc(CC[C@H](O)C[C@@H](O)CCc2ccc(O)cc2)cc1`, for which the values for the EC50 (in test [1]; with HT-1080) were 12.8 µM and 94.4 µM, respectively.

On to `CC(=O)/C=C/c1ccc(O)cc1`, for which the EC50 (in test [1]; in the test on HT-1080) was above 100 µM each time.

As to `Oc1cc(O)cc(O)c1` [PHLOROGLUCINOL], the values for the EC50 (in test [1]; with HT-1080) were 26.4 µM and 20.9 µM, respectively.

For `O=C(/C=C(O)/C=C/c1ccc(O)cc1)CCc1ccc(O)cc1`, the EC50 in test [1] was 62.6 µM; in the test with HT-1080, above 100 µM.

Consider `CO[C@H](/C=C/c1ccccc1)C[C@@H](O)CCc1ccc(O)cc1`, for which the values for the EC50 (in test [1]; in the test with HT-1080) were 86.4 µM and above 100 µM, respectively.

With `O=Cc1ccc(O)cc1` [4-HYDROXYBENZALDEHYDE], the EC50 (in test [1]; with HT-1080) was above 100 µM in each case.

For the molecule `CO[C@@H](/C=C/c1ccccc1)C[C@@H](O)CCc1ccc(O)cc1`, the EC50 (in test [1]; in the test on HT-1080) was above 100 µM each time.

Regarding `O=c1[nH]cc(F)c(=O)[nH]1` [FLUOROURACIL], the EC50 in test [1] was determined as 0.5 µM; in the test on HT-1080 it was 8 µM.

Turning to `COc1cc(O)cc(OC)c1C(=O)/C=C/c1ccc(O)cc1`, the EC50 was determined as 28.7 µM in test [1] and 50.5 µM in the test on HT-1080.

Take `O=C(/C=C/C=C/c1ccc(O)cc1)CCc1ccc(O)cc1`: the EC50 in test [1] is 57.7 µM; in the test on HT-1080 it was 78.8 µM.
